Assay results published in ChEMBL document CHEMBL5257027 (Eur J Med Chem, 2016).

Assays:
[1] = system: Serine/threonine-protein kinase B-raf (Homo sapiens), P15056 [V600E]; test: Inhibition of B-RAF V600E mutant (unknown origin) at 10 uM using […] as substrate incubated for 40 mins in presence of [gamma33P]ATP by scintillation counting based hotspot kinase assay relative to control
HOP-92 [2] = test: Antiproliferative activity against human HOP-92 cells assessed as reduction in cell growth; type: functional
Summary of the method: (§1)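 NCI five-dose testing across the 58-line panel gives GI50, TGI and LC50 for each line. Subpanel lines report mean GI50 for each of the nine cancer types.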

SNB-75 [3] = test: Antiproliferative activity against human SNB-75 cells assessed as total growth inhibition; type: functional; summary of the method: as §1
HCT-15 [4] = test: Cytotoxicity against human HCT-15 cells; type: functional; conditions: read-out: LC50 (the source's name)
Summary of the method: (§2)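 Run in the US NCI 58-cell-line screen covering nine cancer types (leukemia, NSCLC, colon, CNS, melanoma, ovarian, renal, prostate, breast). Five-dose mode gave GI50, TGI and LC50 values for each cell line. In the single-dose pre-screen, % inhibition was taken as 100 minus growth percentage.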

COLO 205 [5] = test: Antiproliferative activity against human COLO 205 cells assessed as total growth inhibition; type: functional; summary of the method: as §1
K562 [6] = test: Antiproliferative activity against human K562 cells assessed as reduction in cell growth; type: functional; summary of the method: as §1
SK-MEL-5 [7] = test: Antiproliferative activity against human SK-MEL-5 cells assessed as reduction in cell growth; type: functional; summary of the method: as §1
K562 [8] = test: Cytotoxicity against human k562 cells; type: functional; conditions: read-out: LC50 (the source's name); summary of the method: as §2
[9] = system: Panel renal (Carcinoma cell lines); test: Antiproliferative activity against human Panel renal (8 Carcinoma cell lines) assessed as reduction in mean cell growth; type: functional; summary of the method: as §1
Homo sapiens = species on record: Homo sapiens; test: Inhibition of ABL […] mutant (unknown origin) at 10 uM using […] as substrate incubated for 40 mins in presence of [gamma33P]ATP by scintillation counting based hotspot kinase assay relative to control
[10] = system: Panel melanoma (Carcinoma cell lines); test: Antiproliferative activity against human Panel melanoma (9 Carcinoma cell lines) assessed as reduction in mean cell growth; type: functional; summary of the method: as §1
[11] = Antiproliferative activity against human Panel NCI-58 (58 Carcinoma cell lines) assessed as reduction in mean cell growth at 10 uM; type: functional; parameters: scale not given: the % may be the effect or the level left
Summary of the method: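 NCI 58-cell-line screen covering leukemia, NSCLC, colon, CNS, melanoma, ovarian, renal, prostate and breast lines. Compounds given once at […] (micromolar per the line). Percent inhibition taken as 100 minus growth percent. Panel line reports the mean over all 58 lines.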

HOP-92 [12] = test: Antiproliferative activity against human HOP-92 cells assessed as total growth inhibition; type: functional; summary of the method: as §1
NCI/ADR-RES [13] = test: Antiproliferative activity against human NCI/ADR-RES cells assessed as total growth inhibition; type: functional; summary of the method: as §1
MDA-MB-468 [14] = test: Cytotoxicity against human MDA-MB-468 cells; type: functional; conditions: read-out: LC50 (the source's name); summary of the method: as §2
[15] = system: Panel leukemia (Carcinoma cell lines); test: Antiproliferative activity against human Panel leukemia (5 Carcinoma cell lines) assessed as reduction in mean cell growth; type: functional; summary of the method: as §1
PC-3 [16] = test: Antiproliferative activity against human PC-3 cells assessed as total growth inhibition; type: functional; summary of the method: as §1
SNB-75 [17] = test: Antiproliferative activity against human SNB-75 cells assessed as reduction in cell growth; type: functional; summary of the method: as §1
RXF 393 [18] = test: Antiproliferative activity against human RXF 393 cells assessed as reduction in cell growth; type: functional; summary of the method: as §1
[19] = target: Mitogen-activated protein kinase 14 (Homo sapiens) (UniProt Q16539); test: Inhibition of MAPK14 (p38 alpha) (unknown origin) at 10 uM using […] as substrate incubated for 40 mins in presence of [gamma33P]ATP by scintillation counting based hotspot kinase assay relative to control
L132 = test: Cytotoxicity against human L132 cells assessed as reduction in cell growth at 31.3 to 100 uM relative to control; type: toxicity, cell-based; parameters: scale not given: the % may be the effect or the level left; conditions: l132, 100 µM, dose 31.3-100 µM
HCT-15 [20] = test: Antiproliferative activity against human HCT-15 cells assessed as total growth inhibition; type: functional; summary of the method: as §1
COLO 205 [21] = test: Antiproliferative activity against human COLO 205 cells assessed as reduction in cell growth; type: functional; summary of the method: as §1
[22] = target: RAF proto-oncogene serine/threonine-protein kinase (Homo sapiens, UniProt P04049); test: Inhibition of RAF1 (unknown origin) at 10 uM using […] as substrate incubated for 40 mins in presence of [gamma33P]ATP by scintillation counting based hotspot kinase assay relative to control
[23] = system: Panel prostate (Carcinoma cell lines); test: Antiproliferative activity against human Panel prostate (2 Carcinoma cell lines) assessed as reduction in mean cell growth; type: functional; summary of the method: as §1
SK-MEL-5 [24] = test: Antiproliferative activity against human SK-MEL-5 cells assessed as total growth inhibition; type: functional; summary of the method: as §1
MDA-MB-468 [25] = test: Antiproliferative activity against human MDA-MB-468 cells assessed as reduction in cell growth; type: functional; summary of the method: as §1
SK-MEL-5 [26] = test: Cytotoxicity against human SK-MEL-5 cells; type: functional; summary of the method: as §2
RXF 393 [27] = test: Cytotoxicity against human RXF 393 cells; type: functional; summary of the method: as §2
RXF 393 [28] = test: Antiproliferative activity against human RXF 393 cells assessed as total growth inhibition; type: functional; summary of the method: as §1
[29] = system: Panel CNS (Carcinoma cell lines); test: Antiproliferative activity against human Panel CNS (6 Carcinoma cell lines) assessed as reduction in mean cell growth; type: functional; summary of the method: as §1
PC-3 [30] = test: Antiproliferative activity against human PC-3 cells assessed as reduction in cell growth; type: functional; summary of the method: as §1
NCI/ADR-RES [31] = test: Antiproliferative activity against human NCI/ADR-RES cells assessed as reduction in cell growth; type: functional; summary of the method: as §1
COLO 205 [32] = test: Cytotoxicity against human COLO 205 cells; type: functional; summary of the method: as §2
[33] = Antiproliferative activity against human Panel non-small cell lung cancer (8 Carcinoma cell lines) assessed as reduction in mean cell growth; type: functional; conditions: Non-small cell lung cancer cell line; summary of the method: as §1
[34] = system: Panel colon (Carcinoma cell lines); test: Antiproliferative activity against human Panel colon (7 Carcinoma cell lines) assessed as reduction in mean cell growth; type: functional; summary of the method: as §1
[35] = system: Panel ovarian (Carcinoma cell lines); test: Antiproliferative activity against human Panel ovarian (7 Carcinoma cell lines) assessed as reduction in mean cell growth; type: functional; summary of the method: as §1
SNB-75 [36] = test: Cytotoxicity against human SNB-75 cells; type: functional; conditions: read-out: LC50 (the source's name); summary of the method: as §2
MDA-MB-468 [37] = test: Antiproliferative activity against human MDA-MB-468 cells assessed as total growth inhibition; type: functional; summary of the method: as §1
HCT-15 [38] = test: Antiproliferative activity against human HCT-15 cells assessed as reduction in cell growth; type: functional; summary of the method: as §1
K562 [39] = test: Antiproliferative activity against human K562 cells assessed as total growth inhibition; type: functional; summary of the method: as §1
[40] = target: Epidermal growth factor receptor (Homo sapiens) (UniProt P00533); test: Inhibition of EGFR (unknown origin) at 10 uM using […] as substrate incubated for 40 mins in presence of [gamma33P]ATP by scintillation counting based hotspot kinase assay relative to control
[41] = target: Serine/threonine-protein kinase B-raf (Homo sapiens) (UniProt P15056); test: Inhibition of B-RAF (unknown origin) at 10 uM using […] as substrate incubated for 40 mins in presence of [gamma33P]ATP by scintillation counting based hotspot kinase assay relative to control
HOP-92 [42] = test: Cytotoxicity against human HOP-92 cells; type: functional; summary of the method: as §2
PC-3 [43] = test: Cytotoxicity against human PC-3 cells; type: functional; summary of the method: as §2
NCI/ADR-RES [44] = test: Cytotoxicity against human NCI/ADR-RES cells; type: functional; summary of the method: as §2
[45] = system: Panel breast (Carcinoma cell lines); test: Antiproliferative activity against human Panel breast (6 Carcinoma cell lines) assessed as reduction in mean cell growth; type: functional; summary of the method: as §1
[46] = target: Tyrosine-protein kinase ABL1 (Homo sapiens) (UniProt P00519); test: Inhibition of ABL (unknown origin) at 10 uM using […] as substrate incubated for 40 mins in presence of [gamma33P]ATP by scintillation counting based hotspot kinase assay relative to control
Sequence of Tyrosine-protein kinase ABL1 (Homo sapiens) (P00519 whole entry): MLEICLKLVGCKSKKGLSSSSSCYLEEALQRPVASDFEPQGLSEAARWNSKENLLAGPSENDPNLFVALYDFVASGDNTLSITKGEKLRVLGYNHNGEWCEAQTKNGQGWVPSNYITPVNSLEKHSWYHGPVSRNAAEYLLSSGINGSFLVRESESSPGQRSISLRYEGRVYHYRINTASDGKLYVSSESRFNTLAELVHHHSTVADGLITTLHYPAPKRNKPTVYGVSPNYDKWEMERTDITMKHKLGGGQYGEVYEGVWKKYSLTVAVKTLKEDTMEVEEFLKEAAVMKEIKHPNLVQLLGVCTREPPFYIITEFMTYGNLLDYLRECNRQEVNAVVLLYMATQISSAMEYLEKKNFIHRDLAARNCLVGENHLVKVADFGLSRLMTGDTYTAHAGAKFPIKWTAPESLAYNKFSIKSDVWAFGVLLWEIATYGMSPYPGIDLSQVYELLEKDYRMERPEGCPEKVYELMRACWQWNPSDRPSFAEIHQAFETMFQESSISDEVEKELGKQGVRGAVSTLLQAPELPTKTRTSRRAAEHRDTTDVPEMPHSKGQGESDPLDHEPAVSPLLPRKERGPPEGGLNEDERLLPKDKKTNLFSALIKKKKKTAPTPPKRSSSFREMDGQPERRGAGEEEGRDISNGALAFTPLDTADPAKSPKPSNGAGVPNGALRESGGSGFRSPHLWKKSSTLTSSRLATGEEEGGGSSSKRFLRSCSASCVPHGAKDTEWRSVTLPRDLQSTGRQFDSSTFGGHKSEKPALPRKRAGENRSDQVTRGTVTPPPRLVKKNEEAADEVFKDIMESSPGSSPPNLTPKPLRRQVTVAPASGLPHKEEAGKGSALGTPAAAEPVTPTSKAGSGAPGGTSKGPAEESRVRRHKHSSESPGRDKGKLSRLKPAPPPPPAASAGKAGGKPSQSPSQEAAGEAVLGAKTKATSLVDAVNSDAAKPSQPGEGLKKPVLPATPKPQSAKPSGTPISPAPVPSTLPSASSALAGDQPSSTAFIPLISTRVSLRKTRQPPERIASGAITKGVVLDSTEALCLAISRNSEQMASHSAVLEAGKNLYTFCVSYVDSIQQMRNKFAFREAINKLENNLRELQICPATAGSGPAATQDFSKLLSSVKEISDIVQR

Sequence of Serine/threonine-protein kinase B-raf (Homo sapiens), P15056 [V600E] (P15056 whole entry V600E): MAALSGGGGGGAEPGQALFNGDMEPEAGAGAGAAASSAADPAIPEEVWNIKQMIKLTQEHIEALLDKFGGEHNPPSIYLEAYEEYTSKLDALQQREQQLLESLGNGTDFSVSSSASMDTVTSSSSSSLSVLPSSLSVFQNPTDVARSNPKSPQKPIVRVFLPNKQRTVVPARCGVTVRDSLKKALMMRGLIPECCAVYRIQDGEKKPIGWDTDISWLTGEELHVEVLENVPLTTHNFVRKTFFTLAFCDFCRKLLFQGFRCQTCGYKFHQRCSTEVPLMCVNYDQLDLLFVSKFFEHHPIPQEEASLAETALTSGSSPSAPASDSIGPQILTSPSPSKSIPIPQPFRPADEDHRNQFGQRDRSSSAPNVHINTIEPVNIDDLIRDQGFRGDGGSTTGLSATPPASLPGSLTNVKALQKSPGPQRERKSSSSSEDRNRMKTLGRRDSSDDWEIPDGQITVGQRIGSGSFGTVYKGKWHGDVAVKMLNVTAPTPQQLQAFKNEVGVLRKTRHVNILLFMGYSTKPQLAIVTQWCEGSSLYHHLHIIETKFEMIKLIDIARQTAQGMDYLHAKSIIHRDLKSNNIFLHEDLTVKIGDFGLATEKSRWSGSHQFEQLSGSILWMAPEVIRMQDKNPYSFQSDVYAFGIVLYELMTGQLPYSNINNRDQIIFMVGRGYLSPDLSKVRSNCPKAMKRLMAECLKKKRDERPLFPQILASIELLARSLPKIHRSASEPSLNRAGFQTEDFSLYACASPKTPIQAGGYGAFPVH
Sequence of Epidermal growth factor receptor (Homo sapiens) (P00533 whole entry): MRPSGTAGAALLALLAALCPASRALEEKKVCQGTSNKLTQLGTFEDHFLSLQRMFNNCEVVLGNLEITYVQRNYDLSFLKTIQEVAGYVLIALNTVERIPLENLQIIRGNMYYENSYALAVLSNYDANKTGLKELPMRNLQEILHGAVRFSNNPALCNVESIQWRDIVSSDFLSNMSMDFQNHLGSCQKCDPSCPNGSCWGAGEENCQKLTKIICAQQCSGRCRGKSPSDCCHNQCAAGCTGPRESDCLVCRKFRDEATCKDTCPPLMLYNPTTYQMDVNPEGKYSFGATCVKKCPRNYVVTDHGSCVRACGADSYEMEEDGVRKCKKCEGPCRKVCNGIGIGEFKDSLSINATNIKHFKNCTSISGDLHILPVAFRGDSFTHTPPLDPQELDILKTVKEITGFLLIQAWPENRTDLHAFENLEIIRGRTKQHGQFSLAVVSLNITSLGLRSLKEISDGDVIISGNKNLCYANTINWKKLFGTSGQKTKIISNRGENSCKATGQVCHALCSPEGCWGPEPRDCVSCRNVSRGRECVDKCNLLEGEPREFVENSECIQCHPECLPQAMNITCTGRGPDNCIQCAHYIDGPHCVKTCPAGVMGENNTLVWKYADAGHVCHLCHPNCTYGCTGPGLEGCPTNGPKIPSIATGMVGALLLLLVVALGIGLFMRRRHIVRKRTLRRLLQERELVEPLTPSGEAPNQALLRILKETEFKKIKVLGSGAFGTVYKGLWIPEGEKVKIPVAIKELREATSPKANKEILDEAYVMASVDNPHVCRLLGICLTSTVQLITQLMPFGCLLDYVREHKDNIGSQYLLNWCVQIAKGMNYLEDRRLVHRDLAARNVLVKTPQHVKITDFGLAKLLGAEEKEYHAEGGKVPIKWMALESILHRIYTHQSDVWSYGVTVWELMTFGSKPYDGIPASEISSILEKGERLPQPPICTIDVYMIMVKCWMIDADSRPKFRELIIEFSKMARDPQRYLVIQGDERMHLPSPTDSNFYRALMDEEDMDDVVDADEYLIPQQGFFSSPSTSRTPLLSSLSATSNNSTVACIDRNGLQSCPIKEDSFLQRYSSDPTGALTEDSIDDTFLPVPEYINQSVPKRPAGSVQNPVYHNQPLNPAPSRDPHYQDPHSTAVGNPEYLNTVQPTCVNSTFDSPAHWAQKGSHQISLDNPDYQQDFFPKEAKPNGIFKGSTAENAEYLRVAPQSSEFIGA
Sequence of RAF proto-oncogene serine/threonine-protein kinase (P04049 whole entry): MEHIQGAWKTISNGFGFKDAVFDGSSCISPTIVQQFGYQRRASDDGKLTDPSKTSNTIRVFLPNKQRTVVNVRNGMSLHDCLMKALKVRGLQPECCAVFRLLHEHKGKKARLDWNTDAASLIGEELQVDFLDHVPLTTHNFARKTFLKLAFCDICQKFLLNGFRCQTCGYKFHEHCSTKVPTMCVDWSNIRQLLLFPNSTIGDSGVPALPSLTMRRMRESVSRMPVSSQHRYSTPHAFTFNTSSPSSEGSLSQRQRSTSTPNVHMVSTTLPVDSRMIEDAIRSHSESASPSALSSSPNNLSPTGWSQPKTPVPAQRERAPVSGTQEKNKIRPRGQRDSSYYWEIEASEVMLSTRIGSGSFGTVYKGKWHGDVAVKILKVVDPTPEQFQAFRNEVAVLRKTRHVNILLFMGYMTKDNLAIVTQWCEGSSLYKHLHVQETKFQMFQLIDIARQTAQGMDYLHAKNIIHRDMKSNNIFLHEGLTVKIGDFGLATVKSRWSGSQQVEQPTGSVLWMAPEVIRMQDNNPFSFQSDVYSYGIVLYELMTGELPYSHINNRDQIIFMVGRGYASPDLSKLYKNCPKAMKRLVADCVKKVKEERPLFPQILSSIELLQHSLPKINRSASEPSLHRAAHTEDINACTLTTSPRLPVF
Sequence of Mitogen-activated protein kinase 14 (Homo sapiens) (Q16539 whole entry): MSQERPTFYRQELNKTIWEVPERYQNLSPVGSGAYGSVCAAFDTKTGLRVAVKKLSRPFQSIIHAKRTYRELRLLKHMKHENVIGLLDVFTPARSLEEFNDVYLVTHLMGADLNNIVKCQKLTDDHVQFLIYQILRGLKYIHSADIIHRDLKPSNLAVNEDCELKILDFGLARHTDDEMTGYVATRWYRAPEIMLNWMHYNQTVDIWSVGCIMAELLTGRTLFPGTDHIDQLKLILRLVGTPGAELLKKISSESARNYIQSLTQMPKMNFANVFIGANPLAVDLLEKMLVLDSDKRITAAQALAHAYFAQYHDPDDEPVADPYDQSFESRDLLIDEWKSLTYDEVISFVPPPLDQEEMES
Sequence of Serine/threonine-protein kinase B-raf (Homo sapiens) (P15056 whole entry): as the sequence (P15056 whole entry V600E) above, with E600V counted along it

Compound: O=C(NCCCNc1cc(-c2cn(-c3ccccc3)nc2-c2cccc(O)c2)ccn1)c1ccc(F)cc1
- inhibition [1]: 40.1%
- GI50 (HOP-92 [2]): 2130 nM
- TGI (SNB-75 [3]): 12.5 µM
- CC50 (HCT-15 [4]): 8.09 µM
- TGI (COLO 205 [5]): 3.78 µM
- GI50 (K562 [6]): 1930 nM
- GI50 (SK-MEL-5 [7]): 1610 nM
- CC50 (K562 [8]): 100 µM
- GI50 [9]: 2.84 µM
- inhibition (Homo sapiens): 14.6%
- GI50 [10]: 1.91 µM
- Activity [11]: >80%
- TGI (HOP-92 [12]): 3.28 µM
- TGI (NCI/ADR-RES [13]): 5.82 µM
- CC50 (MDA-MB-468 [14]): 6.92 µM
- GI50 [15]: 1980 nM
- TGI (PC-3 [16]): 5.24 µM
- GI50 (SNB-75 [17]): 5.19 µM
- GI50 (RXF 393 [18]): 1630 nM
- inhibition [19]: 66.6%
- Activity (L132): 50%
- TGI (HCT-15 [20]): 3.71 µM
- GI50 (COLO 205 [21]): 1600 nM
- inhibition [22]: 36.4%
- GI50 [23]: 3.72 µM
- TGI (SK-MEL-5 [24]): 3.15 µM
- GI50 (MDA-MB-468 [25]): 1590 nM
- LC50 (SK-MEL-5 [26]): 5.72 µM
- LC50 (RXF 393 [27]): 5.99 µM
- TGI (RXF 393 [28]): 3.03 µM
- GI50 [29]: 3.29 µM
- GI50 (PC-3 [30]): 2810 nM
- GI50 (NCI/ADR-RES [31]): 2200 nM
- LC50 (lethal concentration 50%) (COLO 205 [32]): 7.6 µM
- GI50 [33]: 3.12 µM
- GI50 [34]: 2160 nM
- GI50 [35]: 3.46 µM
- CC50 (SNB-75 [36]): 74 µM
- TGI (MDA-MB-468 [37]): 3.43 µM
- GI50 (HCT-15 [38]): 1770 nM
- TGI (K562 [39]): 4.83 µM
- inhibition [40]: 15.7%
- inhibition [41]: 22.5%
- LC50 (HOP-92 [42]): 7.38 µM
- LC50 (PC-3 [43]): 44.3 µM
- LC50 (NCI/ADR-RES [44]): 29.7 µM
- GI50 [45]: 1890 nM
- inhibition [46]: 16.1%

Compound: COc1cccc(-c2nn(-c3ccccc3)cc2-c2ccnc(NCCCNC(=O)c3cccc(C(F)(F)F)c3)c2)c1
- GI50 (HOP-92 [2]): 2480 nM
- GI50 (K562 [6]): 3690 nM
- GI50 (SK-MEL-5 [7]): 1540 nM
- GI50 (SNB-75 [17]): 17 µM
- GI50 (RXF 393 [18]): 2200 nM
- GI50 (COLO 205 [21]): 3330 nM
- GI50 (MDA-MB-468 [25]): 1950 nM
- GI50 (PC-3 [30]): 3180 nM
- GI50 (NCI/ADR-RES [31]): 3540 nM
- GI50 (HCT-15 [38]): 3400 nM

Compound: COc1cccc(-c2nn(-c3ccccc3)cc2-c2ccnc(NCCNC(=O)Nc3ccc(Cl)c(Cl)c3)c2)c1
- GI50 [9]: 4.63 µM
- GI50 [10]: 4.15 µM
- Activity [11]: >80%
- GI50 [15]: 3400 nM
- GI50 [23]: 5.95 µM
- GI50 [29]: 7.19 µM
- GI50 [33]: 3.02 µM
- GI50 [34]: 3730 nM
- GI50 [35]: 4.72 µM
- GI50 [45]: 3350 nM
